Source: PubChem BioAssay
A selection: hits, their analogues and other compounds. The true share with any hit is near 2.5%.
EWS-Fli block: EWS/Fli transcriptional activity inhibition; A673 NR0B1-luciferase reporter, viability-normalised; inhibition, % at 12.6 µM; actives 0.67% (n = 350,000); AID 651661;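 active = mean inhibition of at least 50% after viability correction, with every replicate also passing that limit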;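 also: firefly luciferase signal divided by Alamar Blue viability fluorescence both relative to DMSO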
Env fusion inh: inhibitors of HIV Env-mediated cell fusion | HeLa-JRFL Env/CEM21 cell fusion, luciferase | AID 651610 | inhibition, % at 12.3 µM | actives 1.1% (n = 360,000);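 active = mean replicate inhibition score of at least 50 and every replicate individually at or above 50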;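 also: 0% = plate neutral controls and 100% = maraviroc near 300 nM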
Glyco luc inh: N-linked glycosylation inhibition. D54 ERlucT glycosylation luciferase reporter, 24 h; percent of 100 nM tunicamycin response. reporter increase, % at 12.5 µM. actives 0.23% (n = 360,000). AID 588692;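 active = mean luciferase reporter signal, scaled so untreated is 0 and the glycosylation-blocking control 100, at or above a set limit in every replicate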;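 also: luciferase carries N-glycosylation sites so blocking glycosylation raises the light; 0% = median of neutral control wells and 100% = median of 100 nM tunicamycin wells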
AF4-AF9 inh: blocks AF4 peptide binding to human AF9. AlphaScreen, biotin-AF4 peptide binding to FLAG-AF9. AID 651704. actives 0.47% (n = 350,000). inhibition, % at 10 µM;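 active = every replicate reaching a set inhibition limit, whatever the replicate mean, cut at about 25% in these data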;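 also: 0% = plate neutral control median and 100% = total signal loss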
Target sequence (P42568 whole entry, looked up): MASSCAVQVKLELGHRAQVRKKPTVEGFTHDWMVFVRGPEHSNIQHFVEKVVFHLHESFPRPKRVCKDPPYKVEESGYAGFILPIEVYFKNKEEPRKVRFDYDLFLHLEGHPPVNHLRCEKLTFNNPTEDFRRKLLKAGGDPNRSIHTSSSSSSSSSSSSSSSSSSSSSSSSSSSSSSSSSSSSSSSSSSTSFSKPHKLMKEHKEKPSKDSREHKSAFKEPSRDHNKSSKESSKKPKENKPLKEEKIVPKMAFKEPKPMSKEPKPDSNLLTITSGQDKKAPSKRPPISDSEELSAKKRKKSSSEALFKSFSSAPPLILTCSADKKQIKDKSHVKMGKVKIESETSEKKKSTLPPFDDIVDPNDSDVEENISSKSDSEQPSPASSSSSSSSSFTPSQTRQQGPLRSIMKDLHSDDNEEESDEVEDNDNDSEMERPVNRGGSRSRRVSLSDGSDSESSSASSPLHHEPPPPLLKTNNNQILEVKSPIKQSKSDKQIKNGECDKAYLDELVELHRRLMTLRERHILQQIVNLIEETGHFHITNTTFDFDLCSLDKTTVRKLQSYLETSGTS
FN deposition inh: fibronectin deposition inhibition; AH1F fibroblasts, Alexa488-fibronectin deposition fluorescence, overnight; inhibition, % at 12.6 µM; actives 0.086% (n = 350,000); AID 743247;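 active = mean inhibition across replicates of 30% or more, regardless of how many single replicates reach that level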;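 also: positive control wells lacked labelled fibronectin entirely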
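Assay system: AH1F fibroblasts / Quantity: 10000 cells per well / Medium: DMEM plus 2% serum, read in PBS / Reagent: labelled fibronectin 24 nM / Dosing: single dose, pinned / Times: 1 h cell attachment, overnight exposure to compound and label / Signal: fluorescence, ex 485 nm, em 525 nm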
PAX8 reporter: PAX8 transcriptional activity inhibition; inhibition, % at 12.6 µM; RMG-I TPO-luciferase reporter, SteadyGlo, 24 h; actives 1.2% (n = 360,000); AID 652154;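 active = mean replicate inhibition at least 60% with every replicate also reaching 60%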;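 also: luciferase light reporting Pax8 driven TPO promoter activity; plate controls were median of neutral control wells for no effect and mitoxantrone controls for full effect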
Active calls of the source: *; / = not tested or not shown; [ ] = remark or other dose.

SMILES | EWS-Fli block | Env fusion inh | Glyco luc inh | AF4-AF9 inh | FN deposition inh | PAX8 reporter
O=C(/C=C/c1ccc(F)cc1)NC(=S)N1CCCCC1c1cccnc1 (stereo not given) | 8 | -8 | 1 | -11 | 2 | 5
C[C@@H]1CN([C@H](C)CO)C(=O)c2cc(NS(=O)(=O)c3ccccc3)ccc2O[C@H]1CN(C)S(C)(=O)=O | -2 | / | / | 0 | / | /
c1csc(C(c2nnnn2C2CCCCC2)N2CCCC3(CCCCC3)C2)c1 (stereo not given) | / | 115* | 0 | / | 8 | 38
CO[C@@H]1CN(C)C(=O)c2ccc(NS(=O)(=O)c3ccccc3C)cc2OC[C@@H](C)N(S(C)(=O)=O)C[C@H]1C | 3 | / | / | -3 | -2 | /
CC(=O)Nc1cccc(-c2ccnc3c2CC(C(=O)NCc2ccc(N(C)C)cc2)O3)c1 (stereo not given) | 4 | 34 | 13 | 31* | / | 27
Cc1noc(C)c1NC(=O)Nc1ccc2c(c1)C(=O)N([C@H](C)CO)C[C@@H](C)[C@H](CN(C)S(=O)(=O)c1ccc(F)cc1)OCCCC[C@@H](C)O2 | 1 | -2[16.7 µM] | / | 3 | / | -4
CSc1ccc(CN2CCC2(C)C(=O)Nc2cccc(NS(C)(=O)=O)c2)cc1 (stereo not given) | 4 | 76* | 4 | 0 | 3 | 13
Cc1ccc(Nc2nnc(SCC(=O)c3ccc(Br)s3)s2)c(C)c1 | -1 | -13 | 1 | -1 | 2 | 10
O=C1C(=C(I)I)c2ccccc2-c2ccccc21 | 58* | 43 | -5 | 1 | 55* | 128*
COc1ccc2nc(N/C(N)=N/S(C)(=O)=O)nc(C)c2c1 | -29 | 61* | 3 | 0 | 13 | -41
COc1ccc(OC)c(N/C=C/C(=O)c2ccccc2)c1 | 81* | 10 | -19 | 5 | -1 | 78*
O=C(C[C@@H]1C=C[C@H](NS(=O)(=O)c2ccc(F)cc2)[C@@H](CO)O1)NC1CCCCC1 | 0 | -2[16.7 µM] | / | -2 | / | 1
COc1ccc(COc2cc(-c3cccc(OC)c3)nc3ccc(NC(=O)c4ccccc4)cc23)cc1 | 58* | 27 | -3 | 4 | -3 | 29
CCCNC(=O)Nc1ccc2c(c1)C(=O)N(C)[C@@H]1CC[C@@H](CC(=O)NCc3ccccc3)O[C@@H]1CO2 | 1 | / | / | -11 | -4 | -5
Cc1noc(C)c1S(=O)(=O)Nc1ccc2c(c1)C(=O)N([C@@H](C)CO)C[C@H](C)[C@H](CN(C)C(=O)Nc1ccc(C(F)(F)F)cc1)OCCCC[C@H](C)O2 | -12 | 22[16.7 µM] | / | -1 | / | 89*
CCN1/C(=C/c2sc(-c3ccccc3C)c[n+]2C)Sc2ccccc21 | 65* | 15 | 36* | 3 | -7 | 98*
Cc1ccc(C(CCNC(C)c2cccs2)c2ccco2)cc1 (stereo not given) | 19 | 66* | -4 | 4 | -4 | -1
O=C(NCCCN1CCOCC1)c1cc(-c2cccs2)on1 | -26 | / | 46* | 4 | / | /
Cc1cccc(-c2ccc([C@H]3[C@H]4CN(S(=O)(=O)c5cccc(C)c5)CCCCN4[C@H]3CO)cc2)c1 | 16 | / | / | 0 | / | 103*
Cc1ccc(-c2cc(N)n[nH]2)cc1 | / | / | 0 | / | / | /
N#CC(=Cc1ccccn1)c1nc(-c2ccc(Cl)cc2)cs1 | -33 | -33 | 42* | -4 | -14 | -19
O=C(NC1CCCC1)C(c1ccccc1)n1c(Cc2cc(F)cc(F)c2)nc2ccccc21 (stereo not given) | 3 | 71* | / | 0 | -7 | -38
COc1cc2c(cc1OC)C(c1ccccc1)N(C(=O)c1ccccc1)CC2 (stereo not given) | 20 | -60 | 34* | 10 | 1 | -5
CCC(=O)N1CC2(CN(C(=O)CN3CCOCC3)C2)c2c([nH]c3cc(OC)ccc23)[C@@H]1CO | -6 | / | / | 0 | / | 1
COC(=O)C(C)N(C(=O)c1cccc2ccccc12)c1c(C)cccc1C (stereo not given) | / | 78* | -3 | / | -9 | /
